Measurements reported in publication PMC8296307 (Epilepsy research, 2021).
Where two headings read alike, the source gives them in different places.

Assays:
m5-HT2C-VNV [1] = biological target: T1, m5-HT2C-VNV (Mus musculus, UniProt P34968, I157V/I161V); experiment: 5-HT2CR-mediated phosphoinositide hydrolysis, m5-HT2C-VNV in HEK293 cells; assay type: cell-based; conditions: for agonist efficacy: relative to 5-HT
T1 sequence (P34968 33-459 I157V/I161V): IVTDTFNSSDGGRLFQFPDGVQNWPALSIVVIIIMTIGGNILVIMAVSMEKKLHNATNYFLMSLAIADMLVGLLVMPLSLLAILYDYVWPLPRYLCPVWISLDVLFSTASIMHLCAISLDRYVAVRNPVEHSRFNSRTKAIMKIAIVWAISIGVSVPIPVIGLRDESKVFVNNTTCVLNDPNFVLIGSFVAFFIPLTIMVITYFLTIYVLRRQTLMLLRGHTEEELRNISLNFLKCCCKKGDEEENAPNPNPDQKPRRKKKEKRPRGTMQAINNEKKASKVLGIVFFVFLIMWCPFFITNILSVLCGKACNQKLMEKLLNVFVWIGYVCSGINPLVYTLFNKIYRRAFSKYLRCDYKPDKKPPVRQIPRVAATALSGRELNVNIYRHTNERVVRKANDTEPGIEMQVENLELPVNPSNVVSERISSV

m5-HT2C-VNV [2] = biological target: T1, m5-HT2C-VNV; assay type: binding
h5-HT2C-INI [3] = biological target: T2, h5-HT2C-INI (Homo sapiens, UniProt P28335); assay type: binding; conditions: [3H]Mesulergine, one-site fit Ki
T2 sequence (P28335 33-458): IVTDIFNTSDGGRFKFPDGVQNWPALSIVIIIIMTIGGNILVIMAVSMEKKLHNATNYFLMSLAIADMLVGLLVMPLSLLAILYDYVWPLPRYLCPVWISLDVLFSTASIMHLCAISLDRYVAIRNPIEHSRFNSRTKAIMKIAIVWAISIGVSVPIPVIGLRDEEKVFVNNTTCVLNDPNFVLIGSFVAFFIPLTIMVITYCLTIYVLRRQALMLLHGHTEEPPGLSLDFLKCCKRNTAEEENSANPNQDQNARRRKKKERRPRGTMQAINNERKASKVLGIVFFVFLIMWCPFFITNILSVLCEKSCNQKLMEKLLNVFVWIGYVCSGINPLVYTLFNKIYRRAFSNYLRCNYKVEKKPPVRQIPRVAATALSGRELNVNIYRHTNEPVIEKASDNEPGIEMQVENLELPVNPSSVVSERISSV

C57BL/6J mice [4] = experiment: DOI-elicited head-twitch response; assay type: in vivo, mouse; conditions: for HTR (mean count): 10-minute session
In short: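 C57BL/6J mice were acclimated to the testing room for ≥60 min. They then received s.c. vehicle (Milli-Q water) or test compound (1, 3 or 5.6 mg/kg), followed 10 min later by s.c. 5-HT2R agonist challenge (1.0 mg/kg). After a further 10 min, mice were placed in the open field for a 10-min session. Head twitches (rapid, discrete head jerks) were counted with a tally counter by an observer blind to treatment.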

m5-HT2A [5] = biological target: T3, m5-HT2A (Mus musculus, UniProt P35363); experiment: 5-HT2AR-mediated phosphoinositide hydrolysis, m5-HT2A in HEK293 cells; assay type: cell-based
T3 sequence (P35363 whole entry): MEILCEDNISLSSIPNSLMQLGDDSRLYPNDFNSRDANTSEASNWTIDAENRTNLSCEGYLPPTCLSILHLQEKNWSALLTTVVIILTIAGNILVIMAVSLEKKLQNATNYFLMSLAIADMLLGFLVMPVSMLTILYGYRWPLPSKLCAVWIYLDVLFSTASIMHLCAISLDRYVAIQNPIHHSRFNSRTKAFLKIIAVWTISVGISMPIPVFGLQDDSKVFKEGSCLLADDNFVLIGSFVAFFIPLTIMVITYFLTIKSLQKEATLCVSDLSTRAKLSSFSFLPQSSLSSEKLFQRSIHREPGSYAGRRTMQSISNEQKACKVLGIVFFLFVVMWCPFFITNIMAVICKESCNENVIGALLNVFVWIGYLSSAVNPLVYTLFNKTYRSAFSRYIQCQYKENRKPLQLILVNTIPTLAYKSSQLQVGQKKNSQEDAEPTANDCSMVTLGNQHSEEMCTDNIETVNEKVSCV

m5-HT2A [6] = biological target: T3, m5-HT2A; experiment: Radioligand competition binding, [3H]Ketanserin, m5-HT2A in HEK293 membranes
h5-HT2C-INI [7] = biological target: T2, h5-HT2C-INI; experiment: 5-HT2CR-mediated phosphoinositide hydrolysis, h5-HT2C-INI in HEK293 cells; assay type: cell-based; conditions: for agonist efficacy: relative to 5-HT
h5-HT2A = h5-HT2A (Homo sapiens, UniProt P28223); experiment: 5-HT2AR-mediated phosphoinositide hydrolysis, h5-HT2A in HEK293 cells; assay type: cell-based; conditions: relative to 5-HT
Chain of h5-HT2A (P28223 whole entry): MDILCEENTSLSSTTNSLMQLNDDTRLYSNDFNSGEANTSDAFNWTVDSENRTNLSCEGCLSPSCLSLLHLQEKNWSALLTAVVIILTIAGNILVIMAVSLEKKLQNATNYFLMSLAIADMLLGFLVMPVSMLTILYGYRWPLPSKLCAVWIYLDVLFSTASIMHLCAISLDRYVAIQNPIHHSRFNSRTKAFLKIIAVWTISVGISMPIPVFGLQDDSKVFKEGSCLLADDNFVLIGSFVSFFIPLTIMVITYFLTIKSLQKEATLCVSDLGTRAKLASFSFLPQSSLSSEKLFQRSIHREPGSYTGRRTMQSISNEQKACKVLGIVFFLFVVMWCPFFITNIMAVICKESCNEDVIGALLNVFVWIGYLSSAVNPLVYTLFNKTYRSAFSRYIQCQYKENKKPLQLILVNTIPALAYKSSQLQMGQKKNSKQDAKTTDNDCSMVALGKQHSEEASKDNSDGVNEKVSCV

[8] = test system: juvenile Fmr1 knockout mice; conditions: ref Armstrong et al., 2020; cited from earlier work
[9] = steady-state clinical dosing of 10 mg twice daily in monkeys; ref FDA briefing document NDA22529; cited from earlier work
[10] = test system: juvenile Fmr1 knockout mice; experiment: Audiogenic seizures; assay type: in vivo, mouse; conditions: for lethality: vehicle 60%; for seizure prevalence (TCS): vehicle 70%; for mean WRJ duration (± SD): vehicle 10 (±5)
C57BL/6J mice [11] = experiment: Locomotor activity in open field; assay type: in vivo, mouse
C57BL/6J mice [12] = experiment: Head-twitch response; assay type: in vivo, mouse; conditions: vehicle 2.6
[13] = phosphoinositide hydrolysis, mean
[14] = phosphoinositide hydrolysis, mean (95% CI)
[15] = lorcaserin 5.6 mg/kg with M100907 0.03 mg/kg pretreatment
[16] = 30 mg/kg i.p., 30 min before test

## COc1cc(CC(C)N)c(OC)cc1I (racemic) [DOI, (±)-2,5-dimethoxy-4-iodoamphetamine]
m5-HT2C-VNV [1]; [13]
  EC50: 8 nM
m5-HT2C-VNV [1]; [14]
  pEC50 (95% CI): 8.10 (8.41 to 7.80)
m5-HT2C-VNV [1]
  agonist efficacy: full agonists
m5-HT2C-VNV [2]; [3H]Mesulergine, one-site fit Ki, mean
  Ki: 65 nM
m5-HT2C-VNV [2]; [3H]Mesulergine, one-site fit Ki, mean (95% CI)
  pKi (95% CI): 7.19 (7.28 to 7.10)
h5-HT2C-INI [3]; mean
  Ki: 96 nM
h5-HT2C-INI [3]; mean (95% CI)
  pKi (95% CI): 7.02 (7.11 to 6.93)
C57BL/6J mice [4]; DOI 1 mg/kg s.c. alone
  HTR (mean count): 37.6
C57BL/6J mice [4]; DOI 1 mg/kg vs SB242084 plus lorcaserin 3 mg/kg
  more HTRs than SB242084 plus lorcaserin: 5 fold
m5-HT2A [5]; [13]
  EC50: 1 nM
m5-HT2A [5]; [14]
  pEC50 (95% CI): 9.00 (9.44 to 8.57)
m5-HT2A [5]; relative to 5-HT
  agonist efficacy: full efficacy m5-HT2AR agonist activity
m5-HT2A [6]; [3H]Ketanserin, one-site fit Ki, mean
  Ki: 33 nM
m5-HT2A [6]; [3H]Ketanserin, one-site fit Ki, mean (95% CI)
  pKi (95% CI): 7.48 (7.54 to 7.42)
m5-HT2A [6]; two-site fit Ki model
  pKi (95% CI) at the high-affinity site: 8.01 (8.70 to 7.64)
  pKi (95% CI) at the low-affinity site: 7.02 (7.32 to 6.30)
h5-HT2C-INI [7]; [13]
  EC50: 4.1 nM
h5-HT2C-INI [7]; [14]
  pEC50 (95% CI): 8.39 (8.76 to 8.04)
h5-HT2C-INI [7]
  agonist efficacy: full agonists
h5-HT2A
  agonist efficacy: full efficacy h5-HT2AR agonist activity

## CN(C)[C@H]1CCc2c(cccc2-c2ccccc2F)C1 [FPT, (S)-5-(2’-Fluorophenyl)-N,N-dimethyl-1,2,3,4-tetrahydronaphthalen-2-amine]
[8]
  prevention of AGSs: completely prevents AGSs

## O=C(c1ccc(F)cc1)C1CCN(CCn2c(=O)[nH]c3ccccc3c2=O)CC1 [Ketanserin]
m5-HT2A [6]; pKi (95% CI), [3H]Ketanserin, one-site fit Ki, mean (95% CI)
  Ki: 2.69 nM

## C[C@H]1CNCCc2ccc(Cl)cc21 [Lorcaserin]
m5-HT2C-VNV [1]
  EC50: 15.8 nM
  agonist efficacy: full agonists
m5-HT2C-VNV [2]
  Ki: 741 nM
[9]
  brain concentrations: ~ 1.7 μM
C57BL/6J mice [4]; lorcaserin 3 mg/kg plus DOI 1 mg/kg
  HTR (mean count): 44.1
C57BL/6J mice [4]; lorcaserin 5.6 mg/kg plus DOI 1 mg/kg
  HTR (mean count): 44.9
m5-HT2A [5]; EC50, phosphoinositide hydrolysis, mean
  EC50: 212 nM
m5-HT2A [5]; HEK293
  Emax: 84.6%
m5-HT2A [5]; pEC50 (95% CI), phosphoinositide hydrolysis, mean (95% CI)
  EC50: 209 nM
m5-HT2A [6]; Ki, [3H]Ketanserin, one-site fit Ki, mean
  Ki: 4460 nM
[10]; 1 mg/kg i.p.
  lethality: 67%
  seizure prevalence (TCS): 83%
[10]; 3 mg/kg i.p.
  lethality: 28%
  seizure prevalence (TCS): 56%
[10]; 3 mg/kg, relative to vehicle, not significant (P=0.06)
  attenuation of AGS lethality: 32%
[10]; 3 mg/kg, relative to vehicle, not significant (P=0.5)
  attenuation of AGS prevalence: 14%
[10]; 5.6 mg/kg alone
  mean WRJ duration (± SD): 19 (±12) seconds
[10]; 5.6 mg/kg i.p.
  lethality: 78%
  seizure prevalence (TCS): 94%
[10]; 5.6 mg/kg in combination with M100907 0.03 mg/kg
  mean WRJ duration (± SD): 20 (±14) seconds
[10]; 5.6 mg/kg, vehicle 41 (±8)
  mean TCS onset latency (± SD): 58 (±21) seconds
[10]; 10 mg/kg i.p.
  lethality: 78%
  seizure prevalence (TCS): 89%
[10]; 1, 3, 5.6, 10 mg/kg
  effect on WRJ latency: did not affect WRJ latency
[10]; 1-10 mg/kg i.p.
  prevention of AGSs: ineffective at preventing AGSs
[10]; [15]
  lethality: 50%
  seizure prevalence (TCS): 90%
[10]; some animals that received lorcaserin
  behaviours observed in treated animals: purposeless oral movements
h5-HT2C-INI [7]
  agonist efficacy: full agonists
C57BL/6J mice [11]; 3 mg/kg s.c. alone, relative to vehicle (P<0.0001)
  effect on locomotor activity: significantly reduced locomotor activity
C57BL/6J mice [11]; lorcaserin 3 mg/kg combined with SB242084 0.5 mg/kg, relative to vehicle (P=0.0003)
  effect on locomotor activity: significantly enhanced locomotor activity
C57BL/6J mice [12]; 3 mg/kg s.c. alone
  HTR (mean count): 4.1
C57BL/6J mice [12]; lorcaserin 3 mg/kg with SB242084 0.5 mg/kg s.c.
  HTR (mean count): 7
C57BL/6J mice [12]; lorcaserin 3 mg/kg with SB242084 1 mg/kg s.c.
  HTR (mean count): 6.3

## COc1cccc([C@H](O)C2CCN(CCc3ccc(F)cc3)CC2)c1OC [M100907]
[10]; 0.03 mg/kg i.p. alone
  lethality: 88%
  seizure prevalence (TCS): 100%

## Cc1cccc(C#Cc2ccccc2)n1 [MPEP, 2-methyl-6-(phenylethynyl)pyridine]
[10]; [16]
  lethality: 12%
  seizure prevalence (TCS): 12%
[10]; 30 mg/kg, vehicle 36 (±11)
  mean latency (± SD) to first episode of WRJ: 160 (±19) seconds

## CN1C[C@@H](NS(=O)(=O)N(C)C)C[C@@H]2c3cccc4c3c(cn4C)C[C@H]21 [Mesulergine]
m5-HT2C-VNV [2]
  Ki: 3.39 nM

## Cc1cc2c(cc1Cl)N(C(=O)Nc1ccc(Oc3cccnc3C)nc1)CC2 [SB242084]
C57BL/6J mice [11]; SB242084 0.5 mg/kg and 1 mg/kg s.c.
  effect on lorcaserin (3 mg/kg) reduced locomotor activity: overturned
